Assays:
[1] = molecular target: C-C chemokine receptor type 2 (Homo sapiens, UniProt P41597); assay: Binding affinity to human CCR2
[2] = Volume of distribution at steady state in dog at 10 mg/kg, po and 2 mg/kg iv; type: ADME, organism-based, Canis lupus familiaris; conditions: in vivo, read-out: Vdss
Outline: (§1)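 Dog pharmacokinetics: oral dosing at 10 mpk in 0.5% methocel and intravenous dosing at 2 mpk in 20% HPbCD. Readouts were systemic clearance, Vdss, oral t1/2 and oral AUC.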

[3] = test system: Mus musculus; assay: Antiinflammatory activity in thioglycollate-induced mouse peritonitis model expressing human CCR2 assessed as inhibition of macrophage infiltration administered as po bid; type: functional
Outline: (§2)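 Acute inflammation model: peritonitis was induced with thioglycollate in mCCR2 knock-out/hCCR2 knock-in mice. Compound was given orally, and infiltration of macrophages into the peritoneum was measured.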

[4] = molecular target: Cytochrome P450 2D6 (Homo sapiens, UniProt P10635); assay: Inhibition of human CYP2D6; type: ADME
[5] = AUC in dog at 10 mg/kg, po; type: ADME, organism-based, Canis lupus familiaris; design: dose 10 mg/kg, route oral; conditions: plasma; outline: as §1
[6] = molecular target: T1, Cytochrome P450 1A2 (Homo sapiens, UniProt P05177); assay: Inhibition of human CYP1A2; type: ADME
T1 sequence (P05177 whole entry): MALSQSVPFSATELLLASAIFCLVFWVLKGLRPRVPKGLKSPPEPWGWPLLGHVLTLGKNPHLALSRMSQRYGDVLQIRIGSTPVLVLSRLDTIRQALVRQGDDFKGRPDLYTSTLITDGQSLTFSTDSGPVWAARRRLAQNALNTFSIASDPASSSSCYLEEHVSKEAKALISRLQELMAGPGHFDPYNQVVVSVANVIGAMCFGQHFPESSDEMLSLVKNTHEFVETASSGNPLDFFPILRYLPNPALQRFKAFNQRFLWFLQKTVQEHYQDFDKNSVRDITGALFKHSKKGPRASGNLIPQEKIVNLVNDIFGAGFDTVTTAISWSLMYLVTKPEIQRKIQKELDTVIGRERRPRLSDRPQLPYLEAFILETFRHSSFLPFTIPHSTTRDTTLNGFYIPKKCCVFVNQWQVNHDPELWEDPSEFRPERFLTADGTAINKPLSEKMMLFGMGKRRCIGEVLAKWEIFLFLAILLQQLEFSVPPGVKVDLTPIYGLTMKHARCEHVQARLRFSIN

[7] = molecular target: Cytochrome P450 3A4 (Homo sapiens, UniProt P08684); assay: Inhibition of human CYP3A4; type: ADME
[8] = test system: Mus musculus; assay: Antiinflammatory activity in thioglycollate-induced mouse peritonitis model expressing human CCR2 assessed as inhibition of macrophage infiltration at 0.3 mg/kg, po bid relative to control; type: functional; outline: as §2
[9] = Half life in dog at 10 mg/kg, po; type: ADME, organism-based, Canis lupus familiaris; design: dose 10 mg/kg, route oral; conditions: in vivo; outline: as §1
[10] = test system: Mus musculus; assay: Antiinflammatory activity in thioglycollate-induced mouse peritonitis model expressing human CCR2 assessed as inhibition of macrophage infiltration at 3 mg/kg, po bid relative to control; type: functional; outline: as §2
[11] = Clearance in dog at 10 mg/kg, po and 2 mg/kg iv; type: ADME, organism-based, Canis lupus familiaris; conditions: in vivo; outline: as §1
[12] = molecular target: Cytochrome P450 2C9 (Homo sapiens, UniProt P11712); assay: Inhibition of human CYP2C9; type: ADME
[13] = Oral bioavailability in dog at 10 mg/kg; type: ADME, organism-based, Canis lupus familiaris; conditions: in vivo
[14] = test system: Mus musculus; assay: Antiinflammatory activity in thioglycollate-induced mouse peritonitis model expressing human CCR2 assessed as inhibition of macrophage infiltration at 10 mg/kg, po bid relative to control; type: functional; outline: as §2
[15] = molecular target: Cytochrome P450 2C19 (Homo sapiens, UniProt P33261); assay: Inhibition of human CYP2C19; type: ADME
[16] = test system: Mus musculus; assay: Antiinflammatory activity in thioglycollate-induced mouse peritonitis model expressing human CCR2 assessed as inhibition of macrophage infiltration at 1 mg/kg, po bid relative to control; type: functional; outline: as §2
[17] = molecular target: Voltage-gated inwardly rectifying potassium channel KCNH2 (Homo sapiens, UniProt Q12809); assay: Binding affinity to human ERG
Chain of Voltage-gated inwardly rectifying potassium channel KCNH2 (Q12809 whole entry): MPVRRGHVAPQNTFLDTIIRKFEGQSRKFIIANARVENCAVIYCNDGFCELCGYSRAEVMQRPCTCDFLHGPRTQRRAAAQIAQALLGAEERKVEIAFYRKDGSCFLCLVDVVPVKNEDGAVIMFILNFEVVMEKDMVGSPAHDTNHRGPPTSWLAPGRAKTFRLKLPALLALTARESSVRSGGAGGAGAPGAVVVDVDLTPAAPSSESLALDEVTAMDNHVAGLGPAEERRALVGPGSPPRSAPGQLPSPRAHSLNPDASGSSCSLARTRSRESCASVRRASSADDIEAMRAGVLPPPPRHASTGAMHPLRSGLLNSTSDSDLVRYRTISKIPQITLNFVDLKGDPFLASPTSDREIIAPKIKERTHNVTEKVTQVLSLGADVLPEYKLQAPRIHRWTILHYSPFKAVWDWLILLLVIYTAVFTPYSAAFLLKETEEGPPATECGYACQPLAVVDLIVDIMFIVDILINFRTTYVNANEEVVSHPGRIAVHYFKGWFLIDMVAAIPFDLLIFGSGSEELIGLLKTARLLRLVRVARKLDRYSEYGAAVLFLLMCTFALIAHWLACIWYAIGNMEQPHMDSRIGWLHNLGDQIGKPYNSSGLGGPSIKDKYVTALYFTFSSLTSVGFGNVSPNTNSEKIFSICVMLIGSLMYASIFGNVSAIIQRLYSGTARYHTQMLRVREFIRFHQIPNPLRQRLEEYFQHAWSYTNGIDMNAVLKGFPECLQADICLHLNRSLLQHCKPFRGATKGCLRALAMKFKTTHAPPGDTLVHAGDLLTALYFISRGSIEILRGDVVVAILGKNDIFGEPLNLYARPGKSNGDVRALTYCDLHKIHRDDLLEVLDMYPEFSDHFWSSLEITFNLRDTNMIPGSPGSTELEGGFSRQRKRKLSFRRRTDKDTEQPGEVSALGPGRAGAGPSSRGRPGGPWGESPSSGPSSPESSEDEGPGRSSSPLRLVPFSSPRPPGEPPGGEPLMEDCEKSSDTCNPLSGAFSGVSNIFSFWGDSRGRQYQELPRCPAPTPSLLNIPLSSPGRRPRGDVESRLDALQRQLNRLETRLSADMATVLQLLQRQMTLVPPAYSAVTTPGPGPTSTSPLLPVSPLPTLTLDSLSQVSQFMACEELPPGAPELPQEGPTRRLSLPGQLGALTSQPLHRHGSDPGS

Chain of C-C chemokine receptor type 2 (P41597 whole entry): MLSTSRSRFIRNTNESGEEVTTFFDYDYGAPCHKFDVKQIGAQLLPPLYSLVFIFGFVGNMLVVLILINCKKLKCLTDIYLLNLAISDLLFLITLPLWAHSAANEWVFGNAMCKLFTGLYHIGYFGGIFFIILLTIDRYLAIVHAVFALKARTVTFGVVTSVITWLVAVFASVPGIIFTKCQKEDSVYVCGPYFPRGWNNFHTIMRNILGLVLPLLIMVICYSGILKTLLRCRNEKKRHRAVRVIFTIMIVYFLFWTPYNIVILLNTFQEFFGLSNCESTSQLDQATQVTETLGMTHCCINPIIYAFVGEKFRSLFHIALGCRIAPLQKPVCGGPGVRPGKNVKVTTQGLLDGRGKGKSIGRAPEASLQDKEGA
Chain of Cytochrome P450 2C19 (P33261 whole entry): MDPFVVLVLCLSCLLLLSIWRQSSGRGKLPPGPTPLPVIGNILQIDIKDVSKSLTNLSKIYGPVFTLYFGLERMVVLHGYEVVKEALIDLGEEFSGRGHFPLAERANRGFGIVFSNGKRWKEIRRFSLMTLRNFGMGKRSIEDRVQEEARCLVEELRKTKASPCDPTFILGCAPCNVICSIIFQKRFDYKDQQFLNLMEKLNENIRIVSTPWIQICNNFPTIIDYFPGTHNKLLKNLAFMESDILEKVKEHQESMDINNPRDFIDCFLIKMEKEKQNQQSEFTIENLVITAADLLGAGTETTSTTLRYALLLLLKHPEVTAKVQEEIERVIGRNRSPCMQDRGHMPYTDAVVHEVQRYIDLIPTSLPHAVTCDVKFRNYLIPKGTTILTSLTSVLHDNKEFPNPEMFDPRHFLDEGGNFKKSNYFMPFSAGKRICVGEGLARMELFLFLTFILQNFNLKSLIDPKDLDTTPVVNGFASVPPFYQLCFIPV
Chain of Cytochrome P450 2D6 (P10635 whole entry): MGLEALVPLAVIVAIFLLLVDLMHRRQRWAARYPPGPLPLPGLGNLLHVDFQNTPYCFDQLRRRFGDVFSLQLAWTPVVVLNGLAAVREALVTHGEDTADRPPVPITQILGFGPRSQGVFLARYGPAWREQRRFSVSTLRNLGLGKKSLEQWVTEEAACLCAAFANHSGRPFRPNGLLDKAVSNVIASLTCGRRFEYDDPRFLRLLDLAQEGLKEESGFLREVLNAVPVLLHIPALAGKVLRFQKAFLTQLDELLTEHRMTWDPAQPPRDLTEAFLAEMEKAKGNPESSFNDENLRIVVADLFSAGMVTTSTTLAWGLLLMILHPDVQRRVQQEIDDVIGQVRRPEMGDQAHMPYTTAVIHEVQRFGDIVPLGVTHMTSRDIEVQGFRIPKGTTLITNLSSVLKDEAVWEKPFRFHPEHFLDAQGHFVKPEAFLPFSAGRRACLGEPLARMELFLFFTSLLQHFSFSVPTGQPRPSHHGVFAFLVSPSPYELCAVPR
Chain of Cytochrome P450 3A4 (P08684 whole entry): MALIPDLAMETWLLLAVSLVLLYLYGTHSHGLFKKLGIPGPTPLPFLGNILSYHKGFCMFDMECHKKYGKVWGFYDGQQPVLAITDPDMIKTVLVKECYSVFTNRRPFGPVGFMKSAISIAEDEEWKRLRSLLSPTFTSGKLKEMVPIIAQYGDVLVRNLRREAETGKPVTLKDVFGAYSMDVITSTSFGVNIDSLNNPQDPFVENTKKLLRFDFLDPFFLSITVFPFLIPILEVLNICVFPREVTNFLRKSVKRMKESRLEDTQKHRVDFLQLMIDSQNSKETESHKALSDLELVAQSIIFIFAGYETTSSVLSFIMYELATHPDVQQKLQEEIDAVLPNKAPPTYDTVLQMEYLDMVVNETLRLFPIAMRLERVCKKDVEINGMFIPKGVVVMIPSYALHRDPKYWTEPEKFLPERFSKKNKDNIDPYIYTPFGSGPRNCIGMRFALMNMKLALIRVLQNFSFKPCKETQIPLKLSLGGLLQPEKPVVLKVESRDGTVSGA
Chain of Cytochrome P450 2C9 (P11712 whole entry): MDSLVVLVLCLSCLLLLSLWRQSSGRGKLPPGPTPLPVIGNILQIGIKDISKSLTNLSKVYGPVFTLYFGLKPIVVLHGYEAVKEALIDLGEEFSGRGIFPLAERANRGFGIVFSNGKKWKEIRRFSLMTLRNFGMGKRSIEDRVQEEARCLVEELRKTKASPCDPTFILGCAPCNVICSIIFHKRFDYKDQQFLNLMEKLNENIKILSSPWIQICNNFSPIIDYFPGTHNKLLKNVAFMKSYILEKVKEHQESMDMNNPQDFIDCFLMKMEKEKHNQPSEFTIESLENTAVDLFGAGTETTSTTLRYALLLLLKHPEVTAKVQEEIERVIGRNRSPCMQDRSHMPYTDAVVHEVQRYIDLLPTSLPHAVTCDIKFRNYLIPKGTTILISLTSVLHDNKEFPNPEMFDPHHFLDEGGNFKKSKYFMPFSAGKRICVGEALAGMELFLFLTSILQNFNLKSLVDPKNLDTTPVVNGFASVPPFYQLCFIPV

| Structure (SMILES) | IC50 [1] [nM] | IC50 [17] [nM] | further results |
| --- | --- | --- | --- |
| COC1COCCC1N[C@@H]1C[C@H]2C[C@@H](N(C)C)C[C@@]2(C(=O)N2CCc3ncc(C(F)(F)F)cc3C2)C1 (stereo not given in full) | 247 |  |  |
| CO[C@@H]1COCC[C@@H]1N[C@@H]1C[C@H]2CCC[C@@]2(C(=O)N2CCc3ncc(C(F)(F)F)cc3C2)C1 |  |  | Vd [2]: 2.3 L/kg; ED50 [3]: 0.1 mg/kg; IC50 [4]: > 10000 nM; AUC [5]: 12100 ng·h/mL; IC50 [6]: > 10000 nM; IC50 [7]: 7500 nM; inhibition in vivo at 0.3 mg/kg [8]: 89%; half-life [9]: 3.4 h; inhibition in vivo at 3 mg/kg [10]: 100%; clearance [11]: 15.2 mL/min/kg; IC50 [12]: > 10000 nM; bioavailability [13]: 100%; inhibition in vivo at 10 mg/kg [14]: 101%; IC50 [15]: > 10000 nM; inhibition in vivo at 1 mg/kg [16]: 100% |
| CCC(CC)N[C@@H]1C[C@H]2CCC[C@@]2(C(=O)N2CCc3ncc(C(F)(F)F)cc3C2)C1 | 3300 | > 50000 |  |
| O=C(N1CCc2ncc(C(F)(F)F)cc2C1)[C@@]12CCC[C@@H]1C[C@@H](NC1CCCC1)C2 | 2330 | 33500 |  |
| O=C(N1CCc2ncc(C(F)(F)F)cc2C1)[C@@]12CCC[C@@H]1C[C@@H](NC1CCCCC1)C2 | 1530 |  |  |
| O=C(N1CCc2ncc(C(F)(F)F)cc2C1)[C@@]12CCC[C@@H]1C[C@@H](NC1CCCCCC1)C2 | 699 |  |  |
| O=C(N1CCc2ncc(C(F)(F)F)cc2C1)[C@@]12CCC[C@@H]1C[C@@H](NC1CCSCC1)C2 | 874 | 23100 |  |
| O=C(N1CCc2ncc(C(F)(F)F)cc2C1)[C@@]12CCC[C@@H]1C[C@@H](NC1CCS(=O)(=O)CC1)C2 | 3560 |  |  |
| O=C(N1CCc2ncc(C(F)(F)F)cc2C1)[C@@]12CCC[C@@H]1C[C@@H](NC1CCOCC1)C2 | 125 | 25700 |  |
| O=C(N1CCc2ncc(C(F)(F)F)cc2C1)[C@@]12CCC[C@@H]1C[C@@H](NCC1CCOCC1)C2 | > 25000 | 47000 |  |
| O=C(N[C@@H]1C[C@H]2CCC[C@@]2(C(=O)N2CCc3ncc(C(F)(F)F)cc3C2)C1)C1CCOCC1 | > 25000 | > 50000 |  |
| O=C(N1CCc2ncc(C(F)(F)F)cc2C1)[C@@]12CCCC[C@@H]1C[C@@H](NC1CCOCC1)C2 | 7930 | 38900 |  |
| COC1COCCC1N[C@@H]1C[C@H]2C[C@@H](OC)C[C@@]2(C(=O)N2CCc3ncc(C(F)(F)F)cc3C2)C1 (mixture of isomers) | 200 | > 50000 |  |
| COC1COCCC1N[C@@H]1C[C@H]2C[C@H](N(C)C)C[C@@]2(C(=O)N2CCc3ncc(C(F)(F)F)cc3C2)C1 (mixture of isomers) | 8090 |  |  |
| COC1COCCC1N[C@@H]1C[C@H]2CCC[C@@]2(C(=O)N2CCc3ccc(C#N)cc3C2)C1 (mixture of isomers) | 1800 |  |  |
| COC1COCCC1N[C@@H]1C[C@H]2CCC[C@@]2(C(=O)N2CCc3ccc(OC(F)(F)F)cc3C2)C1 (mixture of isomers) | 16 |  |  |
| COC1COCCC1N[C@@H]1C[C@H]2CC(F)(F)C[C@@]2(C(=O)N2CCc3ncc(C(F)(F)F)cc3C2)C1 (mixture of isomers) | 95 | > 50000 |  |
| COC1COCCC1N[C@@H]1C[C@H]2C[C@H](F)C[C@@]2(C(=O)N2CCc3ncc(C(F)(F)F)cc3C2)C1 (mixture of isomers) | 23 |  |  |
| COC1COCCC1N[C@@H]1C[C@H]2C[C@@H](F)C[C@@]2(C(=O)N2CCc3ncc(C(F)(F)F)cc3C2)C1 (mixture of isomers) | 150 |  |  |
| COC1COCCC1N[C@@H]1C[C@H]2C[C@H](Cl)C[C@@]2(C(=O)N2CCc3ncc(C(F)(F)F)cc3C2)C1 (mixture of isomers) | 20 | > 50000 |  |

| Structure (SMILES) | IC50 [1] [nM] | IC50 [17] [nM] | further results |
| --- | --- | --- | --- |
| COC1COCCC1N[C@@H]1C[C@H]2C[C@@H](Cl)C[C@@]2(C(=O)N2CCc3ncc(C(F)(F)F)cc3C2)C1 (mixture of isomers) | 45 | > 50000 |  |
| COC1COCCC1N[C@@H]1C[C@H]2C[C@H](C(F)(F)F)C[C@@]2(C(=O)N2CCc3ncc(C(F)(F)F)cc3C2)C1 (mixture of isomers) | 1260 |  |  |
| COC1COCCC1N[C@@H]1C[C@H]2C[C@@H](C(F)(F)F)C[C@@]2(C(=O)N2CCc3ncc(C(F)(F)F)cc3C2)C1 (mixture of isomers) | 263 |  |  |
| COC1COCCC1N[C@@H]1C[C@H]2C[C@H](C(N)=O)C[C@@]2(C(=O)N2CCc3ncc(C(F)(F)F)cc3C2)C1 (mixture of isomers) | 88 |  |  |
| COC1COCCC1N[C@@H]1C[C@H]2C[C@@H](C(N)=O)C[C@@]2(C(=O)N2CCc3ncc(C(F)(F)F)cc3C2)C1 (mixture of isomers) | 130 |  |  |
| COC1COCCC1N[C@@H]1C[C@H]2C[C@H](O)C[C@@]2(C(=O)N2CCc3ncc(C(F)(F)F)cc3C2)C1 (mixture of isomers) | 59 | > 50000 |  |
| COC1COCCC1N[C@@H]1C[C@H]2C[C@@H](O)C[C@@]2(C(=O)N2CCc3ncc(C(F)(F)F)cc3C2)C1 (mixture of isomers) | 58 | > 50000 |  |
| COC1COCCC1N[C@@H]1C[C@H]2C[C@H](OC)C[C@@]2(C(=O)N2CCc3ncc(C(F)(F)F)cc3C2)C1 (mixture of isomers) | 210 | > 50000 |  |
| COC1COCCC1N[C@@H]1C[C@H]2CCC[C@@]2(C(=O)N2CCc3ncccc3C2)C1 (mixture of isomers) | > 25000 |  |  |
| COC1COCCC1N[C@@H]1C[C@H]2CCC[C@@]2(C(=O)N2CCc3ncc(Cl)cc3C2)C1 (mixture of isomers) | 1100 |  |  |
| COC1COCCC1N[C@@H]1C[C@H]2CCC[C@@]2(C(=O)N2CCc3ncc(Br)cc3C2)C1 (mixture of isomers) | 200 |  |  |
| COC1COCCC1N[C@@H]1C[C@H]2CCC[C@@]2(C(=O)N2CCc3ncc([N+](=O)[O-])cc3C2)C1 (mixture of isomers) | 1500 |  |  |
| COc1cnc2c(c1)CN(C(=O)[C@@]13CCC[C@@H]1C[C@@H](NC1CCOCC1OC)C3)CC2 (mixture of isomers) | > 25000 |  |  |
| COC1COCCC1N[C@@H]1C[C@H]2CCC[C@@]2(C(=O)N2CCc3ncc(OC(C)C)cc3C2)C1 (mixture of isomers) | 5600 |  |  |
| COC1COCCC1N[C@@H]1C[C@H]2CCC[C@@]2(C(=O)N2CCc3ccc(F)cc3C2)C1 (mixture of isomers) | 4400 |  |  |
| COC1COCCC1N[C@@H]1C[C@H]2CCC[C@@]2(C(=O)N2CCc3ccc(Cl)cc3C2)C1 (mixture of isomers) | 400 | 42400 |  |
| COC1COCCC1N[C@@H]1C[C@H]2CCC[C@@]2(C(=O)N2CCc3ccc(Br)cc3C2)C1 (mixture of isomers) | 290 | 20300 |  |
| COC1COCCC1N[C@@H]1C[C@H]2CCC[C@@]2(C(=O)N2CCc3ccc(C(F)(F)F)cc3C2)C1 (mixture of isomers) | 34 | 27600 |  |
| COC1COCCC1N[C@@H]1C[C@H]2CCCC[C@@]2(C(=O)N2CCc3ncc(C(F)(F)F)cc3C2)C1 (mixture of isomers) | 1070 |  |  |

From ChEMBL document CHEMBL2311289, “Novel 2-aminooctahydrocyclopentalene-3a-carboxamides as potent CCR2 antagonists” (Bioorg Med Chem Lett, 2013)
